Results from publication PMC5573263 (Journal of medicinal chemistry, 2016).

Experiments:
[1] = Mouse liver microsome assay; format: in vitro ADME; details: for metabolism of the C-4 carboxanilide aromatic ring: microsomal metabolism studies, in words; for CLint scaled at 0.08 uM: female, CD-1, mouse, liver microsomes, pH 7.4
Outline: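 Pooled female CD-1 mouse liver microsomes in 0.1 M potassium phosphate (pH 7.4) with EDTA. Test compound (0.08 uM final) incubated with NADPH-regenerating system at 37 °C, shaken, in triplicate. At 0, 0.5, 1, 2 and 4 h, quenched with cold methanol containing 2 μM caffeine internal standard; UPLC-MS. Half-life from the decay slope; CLint scaled with 0.5 mg/mL protein, 45 mg microsome/g liver and 52 g liver/kg.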

[2] = Dose related exposure in the rat; format: in vivo; details: data not shown
Ames' assay = format: cell-based

| CLint scaled at 0.08 uM [1] [mL/min/kg] | Compound | further results |
| --- | --- | --- |
| – | COc1ccc(NC(=O)[C@H]2c3ccccc3C(=O)N(CC(C)C)[C@@H]2c2cccs2)cc1Cl (racemic) [10b] | metabolism of the C-4 carboxanilide aromatic ring [1]: readily demethylated |
| 195 | CC(C)CN1C(=O)c2ccccc2[C@H](C(=O)Nc2cccc(C#N)c2)[C@H]1c1cccs1 (racemic) [10d] | metabolism of the C-4 carboxanilide aromatic ring [1]: hydroxylated |
| 44.7 | CC(C)CN1C(=O)c2ccccc2[C@H](C(=O)Nc2ccc(F)c(C#N)c2)[C@H]1c1ccc(C#N)s1 (racemic) [11l] | – |
| 162 | CC(C)CN1C(=O)c2ccccc2[C@H](C(=O)Nc2ccc(F)c(C#N)c2)[C@H]1c1cn[nH]c1 (racemic) [11t] | – |
| < 13.5 | N#Cc1cc(NC(=O)[C@H]2c3ccccc3C(=O)N(CC(F)(F)F)[C@@H]2c2cn[nH]c2)ccc1F (relative stereo) [13h, (3S*,4S*)-N-(3-Cyano-4-fluorophenyl)-1-oxo-3-(1H-pyrazol-4-yl)-2-(2,2,2-trifluoroethyl)-1,2,3,4-tetrahydroisoquinoline-4-carboxamide] | – |
| 33.1 | N#Cc1cc(NC(=O)[C@H]2c3ccccc3C(=O)N(CC(F)(F)F)[C@@H]2c2cccnc2)ccc1F (relative stereo) [13i, (3S*,4S*)-N-(3-Cyano-4-fluorophenyl)-1-oxo-3-(pyridin-3-yl)-2-(2,2,2-trifluoroethyl)-1,2,3,4-tetrahydroisoquinoline-4-carboxamide] | dose related exposure [2]: excellent dose related exposure |
| – | N#Cc1cc(N)ccc1F [3-cyano-4-fluoroaniline] | Ames' assay result (Ames' assay): negative |
